# Laboratory results taken from ChEMBL document CHEMBL2346654, “Discovery of biological evaluation of pyrazole/imidazole amides as mGlu5 receptor negative allosteric modulators” (Bioorg Med Chem Lett, 2013).
# Calls of active or inactive are those of the source. The rule behind the calls is not given here.
# What was measured:
# [1] = target: T1, Metabotropic glutamate receptor 5 (Homo sapiens, UniProt P41594); assay: Negative allosteric modulation of human mGluR5 expressed in HEK293 cells assessed as calcium mobilization by FLIPR assay; type: functional, cell-based
# Target sequence in this assay (P41594 whole entry): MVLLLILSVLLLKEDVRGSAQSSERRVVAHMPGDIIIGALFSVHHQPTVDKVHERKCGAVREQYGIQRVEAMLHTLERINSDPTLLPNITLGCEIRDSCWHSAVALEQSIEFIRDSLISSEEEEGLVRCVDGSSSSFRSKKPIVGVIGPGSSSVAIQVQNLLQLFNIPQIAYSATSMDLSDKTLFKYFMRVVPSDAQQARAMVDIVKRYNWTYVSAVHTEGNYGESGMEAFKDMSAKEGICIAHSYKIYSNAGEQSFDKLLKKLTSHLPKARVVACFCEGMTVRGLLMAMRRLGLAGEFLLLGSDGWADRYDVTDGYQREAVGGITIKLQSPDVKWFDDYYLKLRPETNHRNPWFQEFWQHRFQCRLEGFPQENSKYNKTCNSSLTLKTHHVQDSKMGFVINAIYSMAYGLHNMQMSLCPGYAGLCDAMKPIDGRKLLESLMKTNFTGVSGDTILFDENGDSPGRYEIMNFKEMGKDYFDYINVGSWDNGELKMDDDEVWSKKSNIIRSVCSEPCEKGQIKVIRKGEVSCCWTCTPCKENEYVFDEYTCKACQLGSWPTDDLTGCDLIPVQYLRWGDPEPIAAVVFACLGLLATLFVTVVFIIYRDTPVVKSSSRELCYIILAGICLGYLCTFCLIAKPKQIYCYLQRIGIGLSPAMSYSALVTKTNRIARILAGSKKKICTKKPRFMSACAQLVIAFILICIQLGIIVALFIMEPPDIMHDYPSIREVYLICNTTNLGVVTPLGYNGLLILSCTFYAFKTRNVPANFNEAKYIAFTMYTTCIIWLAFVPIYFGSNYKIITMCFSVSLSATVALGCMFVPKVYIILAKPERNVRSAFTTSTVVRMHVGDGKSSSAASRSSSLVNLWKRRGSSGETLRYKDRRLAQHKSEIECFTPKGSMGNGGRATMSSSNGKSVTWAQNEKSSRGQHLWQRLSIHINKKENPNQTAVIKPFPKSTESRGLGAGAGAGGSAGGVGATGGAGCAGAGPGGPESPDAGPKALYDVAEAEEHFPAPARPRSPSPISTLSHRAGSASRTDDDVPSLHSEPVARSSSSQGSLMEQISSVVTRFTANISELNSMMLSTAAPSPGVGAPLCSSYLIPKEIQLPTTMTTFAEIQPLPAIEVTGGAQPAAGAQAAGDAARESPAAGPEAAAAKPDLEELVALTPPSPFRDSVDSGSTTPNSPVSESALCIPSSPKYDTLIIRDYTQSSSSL
# Mus musculus [2] = assay: Antidepressant activity in ICR mouse assessed as decrease in immobility time at 10 mg/kg, po administered 1 hr before test measured for 4 mins following training for 2 mins by forced swimming test; type: functional; design: scale not given: the % may be the effect or the level left
# Summary of the method: (§1)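 Mouse forced swim test: ICR mice dosed orally 1 h before testing; 2 min training, then immobility duration recorded over 4 min. Activity expressed as % decrease in immobility duration. Mean ± SEM, n = 8; Dunnett's multiple comparisons after one-way ANOVA (p < 0.05).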
# [3] = Half life in rat liver microsomes
# [4] = Half life in human liver microsomes
# [5] = Half life in mouse liver microsomes
# [6] = target: T1, Metabotropic glutamate receptor 5; assay: Negative allosteric modulation of human mGluR5 expressed in HEK293 cells assessed as calcium mobilization at 1 uM by FLIPR assay; type: functional, cell-based
# Target sequence in this assay (P41594 21-1212 limits assumed): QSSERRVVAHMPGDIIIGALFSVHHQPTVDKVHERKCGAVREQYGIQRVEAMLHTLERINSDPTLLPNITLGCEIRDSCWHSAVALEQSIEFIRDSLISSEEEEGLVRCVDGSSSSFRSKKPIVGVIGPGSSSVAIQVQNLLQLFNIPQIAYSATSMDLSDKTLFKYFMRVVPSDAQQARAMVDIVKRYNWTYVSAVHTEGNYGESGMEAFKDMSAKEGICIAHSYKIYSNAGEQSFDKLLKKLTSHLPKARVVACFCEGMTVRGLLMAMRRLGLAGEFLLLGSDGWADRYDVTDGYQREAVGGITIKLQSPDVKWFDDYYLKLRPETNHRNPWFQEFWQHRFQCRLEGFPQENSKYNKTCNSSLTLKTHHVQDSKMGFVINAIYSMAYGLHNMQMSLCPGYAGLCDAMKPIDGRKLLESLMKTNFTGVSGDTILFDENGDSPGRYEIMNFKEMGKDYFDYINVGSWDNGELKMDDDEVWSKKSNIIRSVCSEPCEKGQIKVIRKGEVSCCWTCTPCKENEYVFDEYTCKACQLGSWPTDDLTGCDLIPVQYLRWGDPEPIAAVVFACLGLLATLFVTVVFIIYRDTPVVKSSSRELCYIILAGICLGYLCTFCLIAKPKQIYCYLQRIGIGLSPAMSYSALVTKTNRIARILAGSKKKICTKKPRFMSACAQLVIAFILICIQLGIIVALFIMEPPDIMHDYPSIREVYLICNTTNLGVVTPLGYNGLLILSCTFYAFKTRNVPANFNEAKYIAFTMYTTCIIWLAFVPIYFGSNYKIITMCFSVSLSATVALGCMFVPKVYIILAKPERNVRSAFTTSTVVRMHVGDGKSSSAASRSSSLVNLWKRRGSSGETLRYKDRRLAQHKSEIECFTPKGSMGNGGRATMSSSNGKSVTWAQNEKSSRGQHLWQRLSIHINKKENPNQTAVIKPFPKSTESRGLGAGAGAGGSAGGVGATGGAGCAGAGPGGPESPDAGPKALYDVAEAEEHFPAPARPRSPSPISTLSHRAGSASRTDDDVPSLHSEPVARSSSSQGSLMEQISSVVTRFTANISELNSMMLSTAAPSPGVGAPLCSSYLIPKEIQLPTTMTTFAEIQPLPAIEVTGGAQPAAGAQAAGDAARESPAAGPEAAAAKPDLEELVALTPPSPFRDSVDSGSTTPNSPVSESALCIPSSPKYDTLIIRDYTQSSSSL
# [7] = Intrinsic clearance in human hepatocytes assessed per 10^6 cells; type: ADME, cell-based, Hepatocyte; conditions: read-out: CLH
# Cytochrome P450 2D6 = Cytochrome P450 2D6 (Homo sapiens, UniProt P10635); assay: Inhibition of CYP2D6 (unknown origin) at 10 uM; type: ADME
# Cytochrome P450 1A2 = Cytochrome P450 1A2 (Homo sapiens, UniProt P05177); assay: Inhibition of CYP1A2 (unknown origin) at 10 uM; type: ADME
# Cytochrome P450 1A2, sequence (P05177 whole entry): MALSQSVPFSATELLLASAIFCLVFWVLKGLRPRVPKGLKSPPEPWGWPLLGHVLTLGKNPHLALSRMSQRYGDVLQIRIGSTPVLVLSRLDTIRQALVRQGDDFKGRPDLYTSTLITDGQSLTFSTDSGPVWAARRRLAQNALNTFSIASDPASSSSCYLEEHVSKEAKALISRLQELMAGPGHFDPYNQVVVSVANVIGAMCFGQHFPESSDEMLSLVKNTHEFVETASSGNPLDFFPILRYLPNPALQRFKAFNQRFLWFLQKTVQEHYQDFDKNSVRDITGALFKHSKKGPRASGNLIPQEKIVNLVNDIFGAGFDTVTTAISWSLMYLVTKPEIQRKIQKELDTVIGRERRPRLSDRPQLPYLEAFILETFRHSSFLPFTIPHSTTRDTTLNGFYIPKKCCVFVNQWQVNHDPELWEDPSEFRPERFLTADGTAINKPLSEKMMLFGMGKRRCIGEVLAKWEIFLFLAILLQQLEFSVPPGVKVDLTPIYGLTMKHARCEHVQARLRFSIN
# [8] = Ratio of drug level in brain to plasma in Sprague-Dawley rat at 10 mg/kg, ip after 1 hr; type: ADME, organism-based; design: dose 10 mg/kg, route intraperitoneal; conditions: brain and plasma, read-out: BPR
# Summary of the method: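 Sprague–Dawley rats given a single 10 mg/kg intraperitoneal dose. Plasma and brain concentrations measured 1 h after dosing and expressed as a brain/plasma ratio.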
# Cytochrome P450 2C9 = Cytochrome P450 2C9 (Homo sapiens, UniProt P11712); assay: Inhibition of CYP2C9 (unknown origin) at 10 uM; type: ADME
# Cytochrome P450 2C9, sequence (P11712 whole entry): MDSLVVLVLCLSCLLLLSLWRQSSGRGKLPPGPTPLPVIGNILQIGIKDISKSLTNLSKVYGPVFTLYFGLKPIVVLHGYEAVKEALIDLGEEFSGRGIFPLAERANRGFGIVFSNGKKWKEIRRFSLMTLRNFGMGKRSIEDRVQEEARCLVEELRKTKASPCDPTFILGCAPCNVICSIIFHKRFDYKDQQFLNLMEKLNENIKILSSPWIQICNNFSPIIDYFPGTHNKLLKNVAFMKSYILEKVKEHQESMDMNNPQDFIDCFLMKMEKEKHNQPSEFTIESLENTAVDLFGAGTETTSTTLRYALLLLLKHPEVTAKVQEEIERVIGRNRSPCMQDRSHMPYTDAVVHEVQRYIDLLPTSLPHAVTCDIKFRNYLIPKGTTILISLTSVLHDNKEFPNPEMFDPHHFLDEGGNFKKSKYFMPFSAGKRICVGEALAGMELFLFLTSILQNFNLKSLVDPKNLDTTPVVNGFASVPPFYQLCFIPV
# hERG (KCNH2) = hERG (KCNH2) (Homo sapiens, UniProt Q12809); assay: Inhibition of human ERG at 10 uM
# Cytochrome P450 3A4 = Cytochrome P450 3A4 (Homo sapiens, UniProt P08684); assay: Inhibition of CYP3A4 (unknown origin) at 10 uM; type: ADME
# Cytochrome P450 2C19 = Cytochrome P450 2C19 (Homo sapiens, UniProt P33261); assay: Inhibition of CYP2C19 (unknown origin) at 10 uM; type: ADME
# [9] = target: Metabotropic glutamate receptor 1 (Homo sapiens) (UniProt Q13255); assay: Inhibition of mGluR1 (unknown origin) at 10 uM
# [10] = target: Adenosine receptor A2a (Homo sapiens) (UniProt P29274); assay: Inhibition of adenosine A2A receptor (unknown origin) at 10 uM
# [11] = target: 5-hydroxytryptamine receptor 2C (Homo sapiens) (UniProt P28335); assay: Inhibition of 5-HT2C receptor (unknown origin) at 10 uM
# [12] = target: Muscarinic acetylcholine receptor M1 (Homo sapiens) (UniProt P11229); assay: Inhibition of muscarinic M1 receptor (unknown origin) at 10 uM
# [13] = target: Histamine H1 receptor (Homo sapiens) (UniProt P35367); assay: Inhibition of histamine H1 receptor (unknown origin) at 10 uM
# [14] = target: Sodium-dependent dopamine transporter (Homo sapiens) (UniProt Q01959); assay: Inhibition of DAT (unknown origin) at 10 uM
# Sodium-dependent dopamine transporter (Homo sapiens), sequence (Q01959 whole entry): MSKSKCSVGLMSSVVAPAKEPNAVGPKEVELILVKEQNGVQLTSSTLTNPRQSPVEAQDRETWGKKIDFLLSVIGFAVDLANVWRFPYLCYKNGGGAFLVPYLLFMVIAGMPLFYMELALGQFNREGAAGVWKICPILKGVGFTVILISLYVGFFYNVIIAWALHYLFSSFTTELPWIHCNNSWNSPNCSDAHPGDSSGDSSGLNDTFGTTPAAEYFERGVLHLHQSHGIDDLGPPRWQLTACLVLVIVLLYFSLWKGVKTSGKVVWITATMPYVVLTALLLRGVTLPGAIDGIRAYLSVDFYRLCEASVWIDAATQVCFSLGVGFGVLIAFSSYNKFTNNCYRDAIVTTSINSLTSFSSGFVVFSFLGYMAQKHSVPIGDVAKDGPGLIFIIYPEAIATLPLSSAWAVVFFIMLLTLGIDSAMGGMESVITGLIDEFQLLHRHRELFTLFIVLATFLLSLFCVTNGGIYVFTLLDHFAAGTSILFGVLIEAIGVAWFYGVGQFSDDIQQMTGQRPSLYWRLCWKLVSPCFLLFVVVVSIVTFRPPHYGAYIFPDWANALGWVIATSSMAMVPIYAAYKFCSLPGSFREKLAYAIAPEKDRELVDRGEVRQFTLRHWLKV
# [15] = target: Muscarinic acetylcholine receptor M2 (Homo sapiens) (UniProt P08172); assay: Inhibition of muscarinic M2 receptor (unknown origin) at 10 uM
# [16] = target: Sodium-dependent serotonin transporter (Homo sapiens) (UniProt P31645); assay: Inhibition of SERT (unknown origin) at 10 uM
# [17] = Half life in rat plasma; type: ADME, cell-free
# [18] = target: Amine oxidase [flavin-containing] A (Homo sapiens, UniProt P21397); assay: Inhibition of MAO-A (unknown origin) at 10 uM
# Mus musculus [19] = assay: Antidepressant activity in ICR mouse assessed as decrease in immobility time at 50 mg/kg, po administered 1 hr before test measured for 4 mins following training for 2 mins by forced swimming test; type: functional; design: scale not given: the % may be the effect or the level left; summary of the method: as §1
# [20] = target: Sodium-dependent noradrenaline transporter (Homo sapiens) (UniProt P23975); assay: Inhibition of NET (unknown origin) at 10 uM
# Sodium-dependent noradrenaline transporter (Homo sapiens), sequence (P23975 whole entry): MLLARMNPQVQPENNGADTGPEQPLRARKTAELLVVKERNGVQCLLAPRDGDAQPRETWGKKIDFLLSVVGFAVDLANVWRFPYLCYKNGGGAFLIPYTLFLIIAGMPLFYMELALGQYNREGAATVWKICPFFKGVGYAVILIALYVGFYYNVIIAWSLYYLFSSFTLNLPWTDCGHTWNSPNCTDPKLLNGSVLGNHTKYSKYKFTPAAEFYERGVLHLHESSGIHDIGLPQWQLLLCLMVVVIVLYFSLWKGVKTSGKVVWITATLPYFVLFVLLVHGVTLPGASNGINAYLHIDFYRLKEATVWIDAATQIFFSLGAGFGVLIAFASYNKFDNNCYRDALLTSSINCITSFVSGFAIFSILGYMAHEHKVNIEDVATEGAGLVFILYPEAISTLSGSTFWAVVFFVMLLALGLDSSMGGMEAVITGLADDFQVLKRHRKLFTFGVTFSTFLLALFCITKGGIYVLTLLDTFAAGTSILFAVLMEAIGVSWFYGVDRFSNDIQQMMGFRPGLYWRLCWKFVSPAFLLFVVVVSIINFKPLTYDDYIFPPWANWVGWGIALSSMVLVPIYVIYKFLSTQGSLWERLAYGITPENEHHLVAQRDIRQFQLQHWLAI
# [21] = target: Amine oxidase [flavin-containing] B (Homo sapiens, UniProt P27338); assay: Inhibition of MAO-B (unknown origin) at 10 uM
# [22] = target: Alpha-1D adrenergic receptor (Homo sapiens) (UniProt P25100); assay: Inhibition of adrenergic alpha1D receptor (unknown origin) at 10 uM
# [23] = target: T1, Metabotropic glutamate receptor 5; assay: Negative allosteric modulation of human mGluR5 expressed in HEK293 cells assessed as calcium mobilization at 10 uM by FLIPR assay; type: functional, cell-based
# Target sequence in this assay (P41594 21-1212 limits assumed): as the sequence (P41594 21-1212 limits assumed) above
# [24] = target: T1, Metabotropic glutamate receptor 5; assay: Negative allosteric modulation of human mGluR5 expressed in HEK293 cells assessed as calcium mobilization at 2 uM by FLIPR assay; type: functional, cell-based
# Target sequence in this assay (P41594 21-1212 limits assumed): as above
# Mus musculus [25] = assay: Antidepressant activity in ip dosed ICR mouse assessed as decrease in immobility time administered 1 hr before test measured for 4 mins following training for 2 mins by forced swimming test
# Mus musculus [26] = assay: Toxicity in ICR mouse assessed as induction of locomotor activity at 1 to 30 mg/kg, ip; type: organism-based; design: dose 1-30 mg/kg, route intraperitoneal; conditions: in vivo
# Summary of the method: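 Locomotor activity tests in mice, run to separate antidepressant effect from hyperactivity. Compound given intraperitoneally over a dose range of 1 mg/kg to 30 mg/kg.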
# Rattus norvegicus = assay: Antidepressant activity in rat assessed as decrease in immobility time at 10 mg/kg, ip by forced swimming test; type: functional; design: scale not given: the % may be the effect or the level left; conditions: route intraperitoneal
# Summary of the method: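 Rat forced swim test with intraperitoneal dosing at 10 mg/kg. Read-out is % decrease in immobility duration. Dosing vehicle 5% DMSO + 5% Cremophore.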
# [27] = Oral bioavailability in rat; type: ADME, organism-based; conditions: in vivo
# Summary of the method: (§2)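 Oral bioavailability (F) determined in mice and rats. Dosing vehicle 5% DMSO + 5% Cremophore.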
# [28] = Oral bioavailability in mouse; type: ADME, organism-based; conditions: in vivo; summary of the method: as §2
SMILES,IC50 [1] [nM],Activity (Mus musculus [2]) [%],half-life ([3]; liver microsomes) [h],half-life ([4]; liver microsomes) [h],half-life ([5]; liver microsomes) [h],also measured
Cc1ccc(-c2c(C)c(C(=O)Nc3cccc(C)n3)nn2C)cc1,5.3,30.8,–,–,–,–
Cc1c(C(=O)Nc2ccc(F)cn2)nn(C)c1-c1ccc(F)cc1,10.3,36.8,–,–,–,half-life ([3]; microsomes): > 5 h; half-life ([4]; microsomes): > 5 h; half-life ([5]; microsomes): 0.65 h
Cc1cccc(NC(=O)c2nn(C)c(OC3CCOCC3)c2C)n1,–,–,–,–,–,inhibition [6]: 11.6%
Cc1cccc(NC(=O)c2nc(C)n(-c3ccc(Cl)c(Cl)c3)c2C)n1,5.8,85.2,2.23,2.03,1.55,–
Cc1cccc(NC(=O)c2nn(C)c(-c3ccc(F)c(F)c3)c2C)n1,4.3,58.8,–,–,–,half-life ([3]; microsomes): 2.48 h; half-life ([4]; microsomes): 0.767 h; half-life ([5]; microsomes): 0.7 h
Cc1nc(C(=O)Nc2ccnc(Cl)n2)c(C)n1-c1ccc(F)cc1,40.4,65.3,2.75,4.72,4.63,hepatocyte CLint [7]: 0.99 µL/min/1e6 cells; inhibition (INH) (Cytochrome P450 2D6): Not Active; inhibition (INH) (Cytochrome P450 1A2): Not Active; Kp at 1 h [8]: 1.63; inhibition (INH) (Cytochrome P450 2C9): Not Active; inhibition at 10 µM (hERG (KCNH2)): 13%; inhibition (INH) (Cytochrome P450 3A4): Not Active; inhibition (INH) (Cytochrome P450 2C19): Not Active; inhibition [9]: 10%
COc1ccc(-c2c(C)c(C(=O)Nc3cccc(C)n3)nn2C)cc1,17,14.4,1.58,> 5,1.18,–
Cc1cccc(NC(=O)c2nn(C)c(-c3ccccc3)c2C)n1,4.4,–,0.4,1.1,0.3,inhibition [10]: inactive; inhibition [11]: 66%; inhibition [12]: inactive; inhibition [13]: inactive; inhibition [14]: 60%; inhibition [15]: inactive; inhibition [16]: inactive; half-life [17]: > 3 h; inhibition (INH) [18]: Not Active; Activity (Mus musculus [19]): 53.3%; inhibition [20]: 63%; inhibition (INH) [21]: Not Active; inhibition [22]: inactive
Cc1cccc(NC(=O)c2nn(C)c(-c3ccc(C(F)(F)F)cc3)c2C)n1,38,18.5,> 5,> 5,3.23,–
Cc1cccc(NC(=O)c2nn(C)c(-c3ccc(Cl)cc3)c2C)n1,3.8,51.4,–,–,–,–
Cc1cccc(NC(=O)c2nn(C)c(-c3ccccc3)c2-c2ccccc2)n1,–,–,–,–,–,inhibition [23]: 26%
Cc1c(C(=O)Nc2ccnc(Cl)c2)nn(C)c1-c1ccc(F)cc1,56.3,39.1,–,–,–,half-life ([3]; microsomes): 2.68 h; half-life ([4]; microsomes): > 5 h; half-life ([5]; microsomes): > 5 h
Cc1c(C(=O)Nc2ccnc(Cl)n2)nn(C)c1-c1ccc(F)cc1,7.1,31.2,> 5,> 5,> 5,–
Cc1c(C(=O)Nc2ccnc(F)c2)nn(C)c1-c1ccc(F)cc1,41.6,15.5,1.9,> 5,> 5,–
Cc1cccc(NC(=O)c2nn(C)c(OC3CCNCC3)c2C)n1,–,–,–,–,–,inhibition [24]: 5.6%
Fc1ccc2nc(CCC#Cc3ccccn3)cn2c1 [DIPRAGLURANT],20,–,–,–,–,Activity (Mus musculus [19]): 44.3%
CCCc1c(C(=O)Nc2cccc(C)n2)nn(C)c1-c1ccccc1,–,–,–,–,–,inhibition [24]: 37%
Cc1cccc(NC(=O)c2nn(C)c(-c3ccc(F)cc3F)c2C)n1,3.7,25.7,1.27,1.12,0.633,–
Cc1c(C(=O)Nc2cccc(Cl)n2)nn(C)c1-c1ccc(F)cc1,16.4,12.6,1.8,1.92,1.93,–
Cc1cccc(NC(=O)c2nc(C)n(-c3ccc(F)cc3)c2C)n1,13,52.1,–,–,–,half-life ([3]; microsomes): 1.77 h; half-life ([4]; microsomes): 0.733 h; half-life ([5]; microsomes): 0.3 h
Cc1cccc(NC(=O)c2nn(C)c(-c3ccc(Cl)c(Cl)c3)c2C)n1,2.3,45.8,2.47,1.78,3.25,–
Cc1csc(NC(=O)c2nn(C)c(-c3ccc(F)cc3)c2C)n1,16.4,32.8,–,–,–,half-life ([3]; microsomes): 1.02 h; half-life ([4]; microsomes): 2.03 h; half-life ([5]; microsomes): 0.75 h
Cc1cccc(NC(=O)c2nn(C)c(OC3CCN(C)CC3)c2C)n1,–,–,–,–,–,inhibition [6]: -7.7%
Cc1c(C(=O)Nc2cccc(C(F)(F)F)n2)nn(C)c1-c1ccc(F)cc1,130,–,0.967,4.48,1.63,–
Cc1cccc(NC(=O)c2cc(-c3ccccc3)n(C)n2)n1,95,–,–,–,–,half-life [17]: < 1 h
Cc1cccc(NC(=O)c2nc(C)n(-c3ccc(C(F)(F)F)cc3)c2C)n1,46.2,–,–,–,–,half-life ([3]; microsomes): > 5 h; half-life ([4]; microsomes): > 5 h; half-life ([5]; microsomes): > 5 h
Cc1cccc(NC(=O)c2nn(C)c(-c3ccc(F)cc3)c2C)n1,1.1,61.1,0.933,1.37,0.6,ED50 (Mus musculus [25]): 1.1 mg/kg; Activity (Mus musculus [26]): Non-toxic; Activity (Rattus norvegicus): 10.9%; bioavailability [27]: < 2%; bioavailability [28]: 31%
Cc1nc(C#Cc2cccnc2)cs1,–,14,–,–,–,–
